The source of these data is PubChem BioAssay AID504588 (Broad Institute, 2011).

The subject of this test is U2OS HRE-luciferase reporter, luminescence. Description: hypoxia response element transcription activators – U2OS cells, luminescence, dry powder, set 10, dose response (AID 504588). Summed up: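 Assay system: human U2OS osteosarcoma cells stably expressing 3×HRE-driven luciferase reporter. Input: 6,000 cells per well. Schedule: 24 h compound exposure at 37 °C, 5% CO2, 21% O2. Measured by: Steady-Glo luminescence. Compound dosing: 3-fold dilution series.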
Take `Clc1cccc(CNc2nc(-c3ccccn3)nnc2-c2ccccc2)c1`: the AC40 is 1310 nM.
In the case of `c1ccc(-c2cccc(CNc3nc(-c4ccccn4)nnc3-c3ccccc3)c2)cc1`, the AC40 is 721 nM.
Consider `c1ccc(CCNc2nc(-c3ccccn3)nnc2-c2ccccc2)cc1`, for which the AC40 was 2520 nM.
Then `c1ccc(-c2ccc(CNc3nc(-c4ccccn4)nnc3-c3ccccc3)cc2)cc1`, with 360 nM; and `CC(C)(C)c1ccc(CNc2nc(-c3ccccn3)nnc2-c2ccccc2)cc1`, with 447 nM.
With `CC(C)(C)CCNc1nc(-c2ccccn2)nnc1-c1ccccc1`, the AC40 is 940 nM.
